Source: ChEMBL document CHEMBL2176917, “Effect of the prosthetic group on the pharmacologic properties of 18F-labeled rhodamine B, a potential myocardial perfusion agent for positron emission tomography (PET)” (J Med Chem, 2012)

Columns and labels:
[1] = Ratio of drug level in heart to blood in rat at 1.1 to 2.2, iv after 60 mins; assay type: ADME, organism-based; conditions: heart and blood (heart-to-blood ratio)
In short: (§1)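 Five rats per tracer received 1.1–2.2 MBq (30–60 µCi) of the 18F-labeled rhodamine ester in 100 µL 10% EtOH/saline through the tail vein after 0.2 µm filtration. They were killed by CO2 asphyxia at 60 min p.i. Excised tissues were weighed and counted for 18F. %ID/g was calculated against an injectate standard. Heart-to-blood ratios were derived from these values.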

[2] = tested on: Muscle tissue; assay: Biodistribution in rat muscle at 1.1 to 2.2, iv after 60 mins; assay type: ADME, organism-based; conditions: in vivo, 1 h; in short: as §1
[3] = tested on: Rattus norvegicus; assay: Biodistribution in rat gut at 1.1 to 2.2, iv after 60 mins; assay type: ADME, organism-based; conditions: in vivo, 1 h; in short: as §1
[4] = tested on: Liver; assay: Biodistribution in rat liver at 1.1 to 2.2, iv after 60 mins; assay type: ADME, organism-based; conditions: in vivo, 1 h; in short: as §1
[5] = tested on: Blood; assay: Biodistribution in rat blood at 1.1 to 2.2, iv after 60 mins; assay type: ADME, organism-based; conditions: in vivo, 1 h; in short: as §1
[6] = tested on: Heart; assay: Drug uptake in rat heart at 3.7 to 5.6 MBq after 5 mins by PET analysis; assay type: ADME, tissue-based; conditions: in vivo
In short: (§2)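 Each group of at least five rats was injected with 100 µL of filtered tracer (3.7–5.6 MBq, 100–150 µCi) in 10% EtOH/saline under isoflurane anesthesia (2–4% in air). MicroPET acquisition began as soon as possible after injection and ran 60 min in list mode. Images were reconstructed by 2D OSEM as one 60 min image or six 10 min frames. Time-activity curves for organs were expressed as kBq/cm3.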

[7] = tested on: Kidney; assay: Drug excretion in rat kidney at 3.7 to 5.6 MBq after 60 mins by PET analysis; assay type: ADME, tissue-based; conditions: in vivo, 1 h; in short: as §2
[8] = Drug excretion in rat gut at 3.7 to 5.6 MBq after 60 mins by PET analysis; assay type: ADME, tissue-based; conditions: in vivo, 1 h; in short: as §2
[9] = tested on: Liver; assay: Drug uptake in rat liver at 3.7 to 5.6 MBq after 60 mins by PET analysis; assay type: ADME, tissue-based; conditions: in vivo, 1 h; in short: as §2
[10] = Drug uptake in rat myocardium at 3.7 to 5.6 MBq after 60 mins by PET analysis; assay type: ADME, tissue-based; conditions: in vivo, 1 h; in short: as §2
[11] = Metabolic stability of the compound in human serum at 3.7 to 5.6 MBq after 120 mins; assay type: ADME, cell-free; conditions: read-out: Stability
In short: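 Tracer (3.7–5.6 MBq) in 20 µL 10% EtOH/PBS was added to 200 µL of mouse, rat or human serum, or to PBS, prewarmed to 37°C, then shaken and incubated at 37°C. At 15, 30, 60 and 120 min, aliquots were quenched with cold ethanol and kept on ice. Samples were filtered (30 kD cutoff, 4°C), diluted with water and analysed by radio-HPLC for intact tracer.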

[12] = tested on: Liver; assay: Drug uptake in rat liver at 3.7 to 5.6 MBq after 5 mins by PET analysis; assay type: ADME, tissue-based; conditions: in vivo; in short: as §2
[13] = tested on: Liver; assay: Drug uptake in rat liver at 3.7 to 5.6 MBq after 30 mins by PET analysis; assay type: ADME, tissue-based; conditions: in vivo, 0.5 h; in short: as §2
[14] = Metabolic stability of the compound in mouse serum at 3.7 to 5.6 MBq after 120 mins; assay type: ADME, cell-free; conditions: read-out: Stability
In short: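 Radiotracer (3.7–5.6 MBq) in 10% EtOH/PBS was added to serum pre-equilibrated at 37°C, shaken and incubated at 37°C. Aliquots were taken at 15, 30, 60 and 120 min and quenched with cold absolute EtOH. They were held on ice for 5 min, passed through a 30 kD cutoff filter at 4°C, and the water-diluted filtrate was analysed by radio-HPLC for intact tracer. A PBS incubation ran in parallel.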

[15] = tested on: Spleen (mouse); assay: Drug uptake in mouse spleen at 3.7 to 5.6 MBq after 60 mins by PET analysis; conditions: in vivo, 1 h
[16] = tested on: Kidney (mouse); assay: Drug uptake in mouse kidney at 3.7 to 5.6 MBq after 60 mins by PET analysis; conditions: in vivo, 1 h
[17] = tested on: Intestine (mouse); assay: Drug uptake in mouse intestine at 3.7 to 5.6 MBq after 60 mins by PET analysis; conditions: in vivo, 1 h
[18] = tested on: Gall bladder (mouse); assay: Drug uptake in mouse gall bladder at 3.7 to 5.6 MBq after 60 mins by PET analysis; conditions: in vivo, 1 h
[19] = Ratio of drug level in heart to blood in Sprague-Dawley rat after 5 mins; assay type: ADME; conditions: heart and blood (heart-to-blood ratio)
[20] = Ratio of drug level in heart to blood in Sprague-Dawley rat after 60 mins; assay type: ADME; conditions: heart and blood (heart-to-blood ratio)
[21] = tested on: Nucleic Acid; assay: Ratio of drug level in heart to liver in Sprague-Dawley rat after 60 mins; assay type: ADME, tissue-based; conditions: in vivo, 1 h
[22] = tested on: Nucleic Acid; assay: Ratio of drug level in heart to bone in rat at 1.1 to 2.2, iv after 60 mins; assay type: ADME, organism-based; conditions: in vivo, 1 h
In short: (§3)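 Five rats per compound each received 1.1–2.2 MBq of tracer in 10% EtOH/saline by tail vein. They were killed by CO2 at 60 min p.i., and selected tissues were excised, weighed and counted for 18F. %ID/g was calculated against a standard prepared from the injectate. Unpaired two-tailed t test.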

[23] = tested on: Nucleic Acid; assay: Ratio of drug level in heart to liver in rat at 1.1 to 2.2, iv after 60 mins; assay type: ADME, organism-based; conditions: in vivo, 1 h; in short: as §3
[24] = tested on: Nucleic Acid; assay: Ratio of drug level in heart to lung in rat at 1.1 to 2.2, iv after 60 mins; assay type: ADME, organism-based; conditions: in vivo, 1 h; in short: as §3
[25] = tested on: Nucleic Acid; assay: Ratio of drug level in heart to liver in Wistar rat after 60 mins; assay type: ADME, tissue-based; conditions: in vivo, 1 h

Which Kp at 1 h [1] does the source give for CCN(CC)c1ccc2c(-c3ccccc3C(=O)OCCC[18F])c3ccc(=[N+](CC)CC)cc-3oc2c1.Cc1ccc(S(=O)(=O)[O-])cc1 here?
Its Kp at 1 h is 26.4.

And the Drug uptake [2]?
The Drug uptake was 0.3 % ID/g.

What about the Drug uptake [3] of the same compound?
Its Drug uptake is 2.53 % ID/g.

And the Drug uptake [4]?
Its Drug uptake is 0.55 % ID/g.

What about the Drug uptake [5] of the same compound?
Its Drug uptake is 0.05 % ID/g.

What about the Drug uptake [6] of the same compound?
The Drug uptake was 66 kBq/cm3.

And the Drug excretion [7]?
Its Drug excretion is “Active”.

And the Drug excretion [8]?
The Drug excretion was “Active”.

And the Drug uptake [9]?
The Drug uptake was “Active”.

And the Drug uptake [10]?
Its Drug uptake is “Active”.

What about the remaining at 2 h [11] of the same compound?
The remaining at 2 h was 99%.

And the Drug uptake [12]?
Its Drug uptake is 65 kBq/cm3.

For CCN(CC)c1ccc2c(-c3ccccc3C(=O)OCCOCC[18F])c3ccc(=[N+](CC)CC)cc-3oc2c1.Cc1ccc(S(=O)(=O)[O-])cc1, which Kp at 1 h [1] is on record?
Its Kp at 1 h is 10.

What about the Drug uptake [2] of the same compound?
Its Drug uptake is 0.54 % ID/g.

What about the Drug uptake [3] of the same compound?
The Drug uptake was 1.69 % ID/g.

And the Drug uptake [4]?
The Drug uptake was 0.49 % ID/g.

What about the Drug uptake [5] of the same compound?
The Drug uptake was 0.25 % ID/g.

And the Drug uptake [13]?
The Drug uptake was “Active”.

And the Drug uptake [6]?
The Drug uptake was 69 kBq/cm3.

And the Drug excretion [7]?
Its Drug excretion is “Active”.

What about the Drug excretion [8] of the same compound?
Its Drug excretion is “Active”.

And the Drug uptake [9]?
The Drug uptake was “Active”.

And the Drug uptake [10]?
Its Drug uptake is “Active”.

And the remaining at 2 h [11]?
The remaining at 2 h was 97.1%.

And the remaining at 2 h [14]?
The remaining at 2 h was 97.1%.

What about the Drug uptake [12] of the same compound?
The Drug uptake was 59 kBq/cm3.

And the Drug uptake [15]?
The Drug uptake was “Active”.

What about the Drug uptake [16] of the same compound?
Its Drug uptake is “Active”.

What about the Drug uptake [17] of the same compound?
The Drug uptake was “Active”.

And the Drug uptake [18]?
The Drug uptake was “Active”.

For [18F]c1ccc([P+](c2ccccc2)(c2ccccc2)c2ccccc2)cc1 [BFPET F-18], which Kp at 5 min [19] is on record?
Its Kp at 5 min is 11.

What about the Kp at 1 h [20] of the same compound?
Its Kp at 1 h is 75.

What about the Ratio [21] of the same compound?
Its Ratio is 9.2.

With CCN(CC)c1ccc2c(-c3ccccc3C(=O)OCC[18F])c3ccc(=[N+](CC)CC)cc-3oc2c1.Cc1ccc(S(=O)(=O)[O-])cc1 as the compound, how does the Ratio [22] read?
The Ratio was 4.6.

And the Ratio [23]?
Its Ratio is 2.3.

What about the Kp at 1 h [1] of the same compound?
Its Kp at 1 h is 25.8.

And the Ratio [24]?
The Ratio was 1.6.

What about the Drug uptake [2] of the same compound?
Its Drug uptake is 0.16 % ID/g.

And the Drug uptake [3]?
The Drug uptake was 2.4 % ID/g.

And the Drug uptake [4]?
The Drug uptake was 0.89 % ID/g.

What about the Drug uptake [5] of the same compound?
Its Drug uptake is 0.08 % ID/g.

What about the Drug uptake [9] of the same compound?
Its Drug uptake is “Active”.

What about the remaining at 2 h [14] of the same compound?
The remaining at 2 h was 25%.

With CCN(CC)c1ccc2c(-c3ccccc3C(=O)OCCOCCOCC[18F])c3ccc(=[N+](CC)CC)cc-3oc2c1.Cc1ccc(S(=O)(=O)[O-])cc1 as the compound, how does the Kp at 1 h [1] read?
The Kp at 1 h was 5.4.

What about the Drug uptake [2] of the same compound?
Its Drug uptake is 0.32 % ID/g.

What about the Drug uptake [3] of the same compound?
The Drug uptake was 0.44 % ID/g.

And the Drug uptake [4]?
The Drug uptake was 0.25 % ID/g.

What about the Drug uptake [5] of the same compound?
Its Drug uptake is 0.19 % ID/g.

And the Drug uptake [6]?
The Drug uptake was 16 kBq/cm3.

What about the Drug excretion [7] of the same compound?
Its Drug excretion is “Active”.

And the Drug excretion [8]?
Its Drug excretion is “Active”.

And the Drug uptake [9]?
Its Drug uptake is “Active”.

What about the Drug uptake [10] of the same compound?
Its Drug uptake is “Active”.

What about the Drug uptake [12] of the same compound?
The Drug uptake was 15 kBq/cm3.

And the Drug uptake [15]?
Its Drug uptake is “Active”.

And the Drug uptake [16]?
Its Drug uptake is “Active”.

What about the Drug uptake [17] of the same compound?
Its Drug uptake is “Active”.

What about the Drug uptake [18] of the same compound?
Its Drug uptake is “Active”.

Which results are given for CC(C)(C)n1ncc(OCc2ccc(COCC[18F])cc2)c(Cl)c1=O [FLURPIRIDAZ F 18]?
Kp at 1 h [20]: 13.7; Ratio [21]: 3.7; Ratio [25]: 5.4
